The text below walks through data of ChEMBL document CHEMBL3271948, “Irreversible enzyme inhibitors. 200. Active-site-directed inhibitors of deoxycytidine kinase” (J Med Chem, 1977).

In general, solubility refers to how much of the substance goes into solution per volume.

Series [1] is described as follows: Maximum solubility of the compound. The format is physicochemical.
The next series deals with Deoxycytidine kinase (Rattus norvegicus, UniProt P48769). The series is described as follows: (§1) Irreversible inhibition of Walker 256 rat tumor deoxycytidine kinase by [3H]deoxycytidine binding assay. To be noted: read-out: I50. An outline of the steps:
(§2)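 Enzyme came from the 0–45% (NH4)2SO4 fraction of Walker 256 rat tumor, treated with 1 M HOAc. The assay contained [3H]deoxycytidine 0.025 mM, ATP 5 mM, MgCl2 5 mM and Tris pH 8.0 buffer 50 mM. Inhibitor was added in DMSO. Phosphorylated product was measured by adsorption to DEAE-cellulose filter disks. Inhibition was expressed as V0/V1, the uninhibited over the inhibited rate.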

The target in series [2] is Deoxycytidine kinase (Rattus norvegicus) (UniProt P48769). As to the kind of experiment: Irreversible inhibition of Walker 256 rat tumor deoxycytidine kinase assessed as ratio of V0/V1 by [3H]deoxycytidine binding assay. An outline of the steps:
as §2

The target is the same in series [3]. Described as §1. An outline of the steps:
as §2

≈ marks a conversion by molar mass, not a printed value. Calls of active or inactive are those of the source. The rule behind the calls is not given here.

Chain of Deoxycytidine kinase (Rattus norvegicus) (P48769 whole entry): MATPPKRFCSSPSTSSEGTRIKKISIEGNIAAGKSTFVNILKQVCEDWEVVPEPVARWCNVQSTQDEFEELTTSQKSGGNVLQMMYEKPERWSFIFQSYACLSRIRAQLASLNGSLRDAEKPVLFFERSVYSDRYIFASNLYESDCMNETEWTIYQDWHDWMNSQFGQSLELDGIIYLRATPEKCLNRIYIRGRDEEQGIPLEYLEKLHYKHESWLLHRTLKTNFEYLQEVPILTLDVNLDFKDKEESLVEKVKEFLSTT
Chain of Deoxycytidine kinase (P48769 whole entry): as above

For the compound `Nc1ccn(-c2cccc3ccccc23)c(=O)n1`, the solubility in series [1] amounted to 500 µM (≈ 119 µg/mL). In addition, the IC50 at Deoxycytidine kinase was 1500 µM. Moreover, the Ratio in series [2] worked out at 1.4.

Turning to `Nc1ccn(CCOc2ccccc2)c(=O)n1`, on Deoxycytidine kinase, the IC50 turned out to be 6000 µM. The IC in series [3] was 5 mM. The Ratio in series [2] amounted to 1.8.

On to `Oc1nccc(Nc2ccccc2)n1`, for which, in series [3], the inhibition entry is “inactive”.

Consider `Nc1cc(Nc2ccccc2)[nH]c(=O)n1`, for which, in series [3], the inhibition entry is “inactive”.

Compound `Nc1ccnc(SCCCCc2ccccc2)n1` came in with a solubility in series [1] of 500 µM (≈ 130 µg/mL). Besides, the IC50 at Deoxycytidine kinase worked out at 1000 µM. Besides, the Ratio in series [2] was found to be 1.5.

Regarding `CCCCCNc1cc[nH]c(=O)n1`, the inhibition entry in series [3] was “inactive”.

Take `Nc1cc[nH]c(=O)n1`: the IC in series [3] turned out to be 10 mM. Also, the Ratio in series [2] was found to be 1.

Turning to `CSc1nc(N)cc(OCc2ccccc2)n1`, the inhibition result in series [3] is “inactive”.

Take `CC(C)CCn1ccc(N)nc1=O`: the IC50 at Deoxycytidine kinase was 5000 µM. Also, the IC in series [3] came out at 5 mM. For the same compound, the Ratio in series [2] turned out to be 2.

With `Nc1cc(NCc2ccccc2)[nH]c(=O)n1`, the inhibition entry in series [3] was “inactive”.

For `Nc1nc(=O)[nH]cc1-c1ccc(Cl)c(Cl)c1`, in series [3], the inhibition result is “inactive”.

Take `CC(=O)Nc1cc[nH]c(=O)n1`: the inhibition entry in series [3] is “inactive”.

Regarding `COc1ccc(-c2c[nH]c(=O)nc2N)cc1`, the inhibition entry in series [3] was “inactive”.

For the compound `COCCOc1nccc(N)n1`, in series [3], the IC is 5 mM. The Ratio in series [2] was 1.

As to `Nc1ccn(Cc2ccccc2)c(=O)n1`, the solubility in series [1] is 2500 µM (≈ 503 µg/mL). Moreover, the IC50 on Deoxycytidine kinase was 12000 µM. The Ratio in series [2] worked out at 1.4.

As for `O=c1nc(NCc2ccccc2)cc[nH]1`, in series [3], the inhibition entry is “inactive”.

Take `O=C(Nc1ccnc(=O)[nH]1)c1ccccc1`: in series [3], the inhibition entry is “inactive”.

Turning to `Nc1ccnc(OCc2ccccc2)n1`, the IC50 at Deoxycytidine kinase came out at 6000 µM. In series [3], the IC came out at 7.5 mM. In series [2], the Ratio was 2.4.

On to `CCCn1ccc(N)nc1=O`, for which the IC50 at Deoxycytidine kinase was 12000 µM. In series [3], this compound had an IC of 5 mM. For the same compound, the Ratio in series [2] stood at 1.4.

On to `CS(=O)(=O)c1nc(N)cc(OCc2ccccc2)n1`, for which the inhibition entry in series [3] is “inactive”.

Regarding `Nc1ccn(CCCCc2ccccc2)c(=O)n1`, the solubility in series [1] stood at 1000 µM (≈ 243 µg/mL). For the same compound, the IC50 on Deoxycytidine kinase was 1000 µM. Besides, in series [2], the Ratio turned out to be 2.

In series [1], `Nc1ccnc(Sc2ccc3ccccc3c2)n1` displayed a solubility of 500 µM (≈ 127 µg/mL). In addition, the IC50 on Deoxycytidine kinase worked out at 500 µM. Besides, the Ratio in series [2] was found to be 2.

Turning to `CCCCCCCCOc1nccc(N)n1`, in series [1], the solubility worked out at 250 µM (≈ 55.8 µg/mL). In addition, at Deoxycytidine kinase, the IC50 was 1000 µM. In series [2], the Ratio was found to be 1.5.

`Nc1ccnc(SCc2ccc(Cl)cc2)n1` returned a solubility in series [1] of 1000 µM (≈ 252 µg/mL). Moreover, the IC50 on Deoxycytidine kinase was 1000 µM. For the same compound, the Ratio in series [2] amounted to 2.

With `CCCOc1nccc(N)n1`, the IC in series [3] came out at 5 mM. Further, in series [2], the Ratio was determined as 1.

As for `CCCCNc1cc(N)nc(=O)[nH]1`, in series [3], the inhibition entry is “inactive”.

With `Nc1ccnc(SCCCOc2ccccc2)n1`, the concentration in solution in series [1] (solubility) was 1000 µM (≈ 261 µg/mL). The IC50 at Deoxycytidine kinase is 2000 µM. The Ratio in series [2] amounted to 1.5.

Regarding `Nc1cc(OCc2ccccc2)ncn1`, the inhibition result in series [3] is “inactive”.

On to `Nc1cc(OCc2ccccc2)[nH]c(=O)n1`, for which, in series [3], the inhibition entry is “inactive”.

On to `CCCCCOc1nccc(N)n1`, for which the IC50 at Deoxycytidine kinase was 7000 µM. The compound also had an IC in series [3] of 10 mM. In addition, the Ratio in series [2] is 3.6.

Regarding `Nc1ccnc(Oc2ccc(Cl)cc2)n1`, the IC50 on Deoxycytidine kinase turned out to be 5000 µM. This compound also registered an IC in series [3] of 5 mM. Besides, the Ratio in series [2] stood at 2.

Consider `Nc1ccnc(SCc2ccccc2)n1`, for which, at Deoxycytidine kinase, the IC50 was 2800 µM. Further, the IC in series [3] worked out at 4 mM. Moreover, the Ratio in series [2] amounted to 2.8.

For the compound `CCCCCSc1nccc(N)n1`, the IC50 on Deoxycytidine kinase worked out at 2600 µM. This compound also returned an IC in series [3] of 2.6 mM. Besides, the Ratio in series [2] was 2.

On to `Nc1ccn(CCCOc2ccccc2)c(=O)n1`, for which the IC50 at Deoxycytidine kinase turned out to be 2500 µM. For the same compound, in series [3], the IC amounted to 2.5 mM. Moreover, in series [2], the Ratio came to 2.
